*1 amine or outer side, *2 acyl side, *3 side chain or, on linkers, in order; H or OH if unused. Where a SMILES comes first, the peptide text is derived from it. [ ]: non-standard residue; d: D form. The star is where a group is joined. X1 = O=C([C@H](Cc1ccccc1)OC[C@@H]1CCCN1[*:1])[*:2]; X2 = CC(CN[*:1])CC(N)C(O)CC(=O)[*:2]; NHCH2(2-pyridyl) = c1ccc(CN*)nc1; Boc = CC(C)(C)OC(=O)*; For = O=C*
Legend:
[1] = target: T1, Renin (Homo sapiens, UniProt P00797); experiment: Inhibition of Human plasma renin; format: cell-free
T1 sequence (P00797 whole entry): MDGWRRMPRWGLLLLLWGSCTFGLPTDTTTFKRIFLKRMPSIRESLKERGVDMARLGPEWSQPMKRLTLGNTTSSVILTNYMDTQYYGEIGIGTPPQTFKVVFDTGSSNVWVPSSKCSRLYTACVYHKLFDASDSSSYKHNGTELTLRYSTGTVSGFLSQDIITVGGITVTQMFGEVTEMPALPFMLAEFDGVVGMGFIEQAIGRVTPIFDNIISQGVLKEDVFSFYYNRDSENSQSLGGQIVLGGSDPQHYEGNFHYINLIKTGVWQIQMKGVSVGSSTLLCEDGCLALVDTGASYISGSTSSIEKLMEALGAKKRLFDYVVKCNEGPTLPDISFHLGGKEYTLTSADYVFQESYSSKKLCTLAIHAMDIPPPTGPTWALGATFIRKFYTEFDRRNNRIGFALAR
How it was run: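 Lyophilized human plasma containing 0.1% EDTA was used for angiotensin I generation with phenylmethanesulfonyl fluoride and maleate buffer pH 6.0. Inhibitor was added in a 1% Tween 80/water vehicle, followed by 90 min at 37 °C. Angiotensin I was measured by radioimmunoassay. Percent inhibition was taken against control tubes. IC50 was estimated graphically from 3-4 inhibitor concentrations on a semilog plot.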

[2] = target: Chymotrypsinogen A (Bos taurus) (UniProt P00766); experiment: % compound remaining at 60 min in presence of degradative […] (in vitro)
How it was run: (§1)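 Enzyme stocks were made in 50 mM Tris-HCl pH 7.5 (stock chymotrypsin 25 units/mL; elastase and carboxypeptidase Y 50 units/mL). Peptide at 0.8 mg/mL in 10% DMSO/Tris received 5 µL enzyme per 0.25 mL and was incubated at 37 °C for 0 or 60 min, then quenched with HPLC solvent B. Reverse-phase HPLC used an acetonitrile gradient. The 204 nm peak height was compared with the 0-min control. Incubations were run in triplicate, each assayed in duplicate.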

[3] = % compound remaining at 60 min in presence of degradative enzyme carboxypeptidase Y (in vitro); how it was run: as §1
[4] = species on record: Homo sapiens; experiment: % compound remaining at 60 min in presence of degradative enzyme elastase (in vitro); format: functional; how it was run: as §1

Compound: CC[C@H](C)[C@H](NC(=O)CC(O)C(N)CC(C)CNC(=O)[C@H](Cc1cnc[nH]1)NC(=O)[C@H](Cc1ccccc1)OC[C@@H]1CCCN1C(=O)OC(C)(C)C)C(=O)NCc1ccccn1 (stereo not given in full)
- IC50 [1]: 140 µM

Compound: CC(C)[C@H](NC(=O)[C@H](Cc1ccccc1)NC(=O)[C@H](Cc1ccccc1)NC(=O)[C@H](Cc1ccccc1)NC(=O)[C@H](Cc1c[nH]cn1)NC(=O)[C@H](Cc1ccccc1)NC(=O)[C@@H]1CCCN1C(=O)[C@H](Cc1c[nH]cn1)NC(=O)[C@@H]1CCCN1)C(=O)N[C@@H](Cc1ccc(O)cc1)C(=O)N[C@@H](CCCCN)C(=O)O [RIP] (H-PHPFHFFFVYK-OH)
- IC50 [1]: 7 µM
- Remaining [2]: 3%
- Remaining [3]: 2%

Compound: CC[C@H](C)[C@H](NC(=O)[C@@H](OC[C@H](CC(C)C)NC(=O)[C@H](Cc1c[nH]cn1)NC(=O)[C@H](Cc1ccccc1)NC(=O)[C@@H]1CCCN1C(=O)[C@H](Cc1c[nH]cn1)NC(=O)[C@@H]1CCCN1)C(C)C)C(=O)N[C@@H](Cc1c[nH]cn1)C(=O)N[C@H](CCCCN)C(=O)O
- IC50 [1]: 1.7 µM

Compound: CC[C@H](C)[C@H](NC(=O)CC(O)C(N)CC(C)CNC(=O)[C@H](Cc1cnc[nH]1)NC(=O)[C@H](Cc1ccccc1)OC[C@@H]1CCCN1C(=O)OC(C)(C)C)C(=O)N[C@@H](Cc1ccccc1)C(=O)OC (stereo not given in full)
- IC50 [1]: 2500 µM

Compound: CC[C@H](C)[C@H](NC(=O)CC(O)C(N)CC(C)CNC(=O)[C@H](Cc1c[nH]cn1)NC(=O)[C@H](Cc1ccccc1)OC[C@@H]1CCCN1C(=O)[C@H](Cc1c[nH]cn1)NC(=O)OC(C)(C)C)C(=O)NCc1ccccn1 (stereo not given in full)
- IC50 [1]: 100 µM

Compound: CC[C@H](C)[C@H](NC(=O)[C@@H](NCC(O)[C@H](CC(C)C)NC(=O)[C@H](Cc1c[nH]cn1)NC(=O)[C@H](Cc1ccccc1)OC[C@@H]1CCCN1C(=O)OC(C)(C)C)C(C)C)C(=O)NCc1ccccn1 (stereo not given in full)
- IC50 [1]: 2.3 µM

Compound: CC(C)[C@H](NC(=O)[C@H](Cc1ccccc1)NC(=O)[C@H](Cc1ccccc1)NC(=O)[C@H](Cc1c[nH]cn1)NC(=O)[C@H](Cc1ccccc1)NC(=O)[C@@H]1CCCN1C(=O)[C@H](Cc1c[nH]cn1)NC(=O)[C@@H]1CCCN1)C(=O)N[C@@H](Cc1ccc(O)cc1)C(=O)N[C@@H](CCCCN)C(=O)O [RIP] (H-PHPFHFFVYK-OH)
- Remaining [4]: 13%

Compound: CC[C@H](C)[C@H](NC(=O)CC(O)C(N)CC(C)CNC(=O)[C@H](Cc1c[nH]cn1)NC(=O)[C@H](Cc1ccccc1)OC[C@@H]1CCCN1C(=O)[C@H](Cc1cn(C=O)c2ccccc12)NC(C)=O)C(=O)N[C@@H](Cc1ccccc1)C(=O)OC (stereo not given in full) (Ac-W(For)[X1]H[X2]IF-OMe)
- IC50 [1]: 330 µM

Compound: CC[C@H](C)[C@H](NC(=O)[C@@H](NC[C@H](CC(C)C)NC(=O)[C@H](Cc1c[nH]cn1)NC(=O)[C@H](Cc1ccccc1)NC(=O)[C@@H]1CCCN1C(=O)[C@H](Cc1c[nH]cn1)NC(=O)[C@@H]1CCCN1)C(C)C)C(=O)N[C@@H](Cc1c[nH]cn1)C(=O)N[C@H](CCCCN)C(=O)O
- IC50 [1]: 0.05 µM

Compound: CC[C@H](C)[C@H](NC(=O)[C@@H](NCC(O)[C@H](CC(C)C)NC(=O)[C@H](Cc1cnc[nH]1)NC(=O)[C@H](Cc1ccccc1)NC(=O)[C@@H]1CCCN1C(=O)OC(C)(C)C)C(C)C)C(=O)NCc1ccccn1 (stereo not given in full)
- IC50 [1]: 0.36 µM

Compound: CC[C@H](C)[C@H](NC(=O)[C@@H](NCC(O)[C@H](CC(C)C)NC(=O)[C@H](Cc1c[nH]cn1)NC(=O)[C@H](Cc1ccccc1)OC[C@@H]1CCCN1C(=O)[C@H](Cc1ccccc1)NC(=O)OC(C)(C)C)C(C)C)C(=O)NCc1ccccn1 (stereo not given in full)
- IC50 [1]: 1.6 µM

Compound: CC[C@H](C)[C@H](NC(=O)CC(O)C(N)CC(C)CNC(=O)[C@H](Cc1c[nH]cn1)NC(=O)[C@H](Cc1ccccc1)NC(=O)[C@@H]1CCCN1C(=O)OC(C)(C)C)C(=O)N[C@@H](Cc1ccccc1)C(=O)OC (stereo not given in full) (Boc-PFH[X2]IF-OMe)
- IC50 [1]: 5.8 µM

Compound: CC[C@H](C)[C@H](NC(=O)[C@@H](NCC(O)[C@H](CC(C)C)NC(=O)[C@H](Cc1cnc[nH]1)NC(=O)[C@H](Cc1ccccc1)OC[C@@H]1CCCN1C(=O)[C@H](Cc1cnc[nH]1)NC(=O)OC(C)(C)C)C(C)C)C(=O)NCc1ccccn1 (stereo not given in full)
- IC50 [1]: 3 µM

Compound: CC[C@H](C)[C@H](NC(=O)CC(O)C(N)CC(C)CNC(=O)[C@H](Cc1cnc[nH]1)NC(=O)[C@H](Cc1ccccc1)NC(=O)[C@@H]1CCCN1C(=O)OC(C)(C)C)C(=O)NCc1ccccn1 (stereo not given in full) (Boc-PFH[X2]I-{NHCH2(2-pyridyl)})
- IC50 [1]: 4.1 µM

Compound: CC[C@H](C)[C@H](NC(=O)[C@H](C)OC[C@H](CC(C)C)NC(=O)[C@H](Cc1cnc[nH]1)NC(=O)[C@H](Cc1ccccc1)NC(=O)[C@@H]1CCCN1C(=O)[C@H](Cc1cnc[nH]1)NC(=O)[C@@H]1CCCN1)C(=O)N[C@@H](Cc1cnc[nH]1)C(=O)N[C@H](CCCCN)C(=O)O
- IC50 [1]: 18 µM

Compound: CC[C@H](C)[C@H](NC(=O)[C@H](CC(C)C)OC[C@H](CC(C)C)NC(=O)[C@H](Cc1cnc[nH]1)NC(=O)[C@H](Cc1ccccc1)NC(=O)[C@@H]1CCCN1C(=O)[C@H](Cc1cnc[nH]1)NC(=O)[C@@H]1CCCN1)C(=O)N[C@@H](Cc1cnc[nH]1)C(=O)N[C@H](CCCCN)C(=O)O
- IC50 [1]: 1.8 µM

Compound: CC[C@H](C)[C@H](NC(=O)CC(O)C(N)CC(C)CNC(=O)[C@H](Cc1cnc[nH]1)NC(=O)[C@H](Cc1ccccc1)OC[C@@H]1CCCN1C(=O)[C@H](Cc1cn(C=O)c2ccccc12)NC(=O)OC(C)(C)C)C(=O)N[C@@H](Cc1ccccc1)C(=O)OC (stereo not given in full) (Boc-W(For)[X1]H[X2]IF-OMe)
- IC50 [1]: 1000 µM

Compound: CC[C@H](C)[C@H](NC(=O)CC(O)C(N)CC(C)CNC(=O)[C@H](Cc1c[nH]cn1)NC(=O)[C@H](Cc1ccccc1)OC[C@@H]1CCCN1C(=O)[C@H](Cc1c[nH]cn1)NC(=O)OC(C)(C)C)C(=O)N[C@@H](Cc1ccccc1)C(=O)OC (stereo not given in full) (Boc-H[X1]H[X2]IF-OMe)
- IC50 [1]: 440 µM
